Reference: ChEMBL document CHEMBL1255289, “In vitro antifungal activities of isavuconazole (BAL4815), voriconazole, and fluconazole against 1,007 isolates of zygomycete, Candida, Aspergillus, Fusarium, and Scedosporium species” (2008)
Converted amounts (≈) assume the structure as drawn.

What was measured:
Assay type in all cases: functional
Fusarium [1] = experiment: Antifungal activity against Fusarium sp. isolates assessed as lowest compound concentration that produced slight growth or approximately 25% of that of growth control after 24 hrs by CLSI M38-A procedure based assay
Scedosporium apiospermum [2] = experiment: Antifungal activity against Scedosporium apiospermum isolates assessed as lowest compound concentration that produced complete inhibition of microbial growth after 24 hrs by CLSI M38-A procedure based assay; conditions: Scedosporium apiospermum, 24 h
Syncephalastrum [3] = experiment: Antifungal activity against Syncephalastrum isolates assessed as lowest compound concentration that produced slight growth or approximately 25% of that of growth control after 24 hrs by CLSI M38-A procedure based assay
Procedure, shortened: (§1)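 Clinical isolates were kept at –70°C as spore suspensions in sterile water and subcultured on potato dextrose or Sabouraud agar before testing. Broth microdilution used DMSO stocks in trays stored at –70°C, with final drug 0.015–16 µg/ml.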

Aspergillus sp. = experiment: Antifungal activity against Aspergillus sp. isolates after 48 hrs by CLSI M38-A procedure based assay
Procedure, shortened: (§2)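 Aspergillus isolates tested by CLSI M38-A broth microdilution at final 0.015–16 µg/ml and 35°C. Plates were read macroscopically at 48 h. The MIC was the lowest concentration producing complete inhibition of growth (MIC-0).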

Aspergillus flavus = experiment: Antifungal activity against Aspergillus flavus isolates after 48 hrs by CLSI M38-A procedure based assay; conditions: Aspergillus flavus, 48 h; procedure, shortened: as §2
Aspergillus fumigatus = experiment: Antifungal activity against Aspergillus fumigatus isolates after 48 hrs by CLSI M38-A procedure based assay; conditions: Aspergillus fumigatus, 48 h; procedure, shortened: as §2
Pichia kudriavzevii = experiment: Antifungal activity against Candida krusei isolates after 48 hrs by CLSI M27-A2 procedure based assay
Procedure, shortened: (§3)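 Candida isolates tested by CLSI M27-A2 broth microdilution at final 0.015–16 µg/ml, or 0.125–128 µg/ml for the comparator azole. Incubation was at 35°C with a visual read at 48 h. MIC-2 was the lowest concentration giving a prominent turbidity drop, about 50% growth inhibition.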

Cunninghamella [4] = experiment: Antifungal activity against Cunninghamella isolates assessed as lowest compound concentration that produced complete inhibition of microbial growth after 24 hrs by CLSI M38-A procedure based assay
Procedure, shortened: (§4)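 Zygomycete isolates subcultured on potato dextrose or Sabouraud agar, then tested by CLSI M38-A broth microdilution. Drugs were serially diluted in plates at final 0.015–16 µg/ml and incubated at 35°C. Plates were read by eye at 24 h. MIC-0 was the lowest concentration giving complete growth inhibition.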

Lomentospora prolificans [5] = experiment: Antifungal activity against Scedosporium prolificans isolates assessed as lowest compound concentration that produced slight growth or approximately 25% of that of growth control after 24 hrs by CLSI M38-A procedure based assay
Candida parapsilosis = experiment: Antifungal activity against Candida parapsilosis isolates after 48 hrs by CLSI M27-A2 procedure based assay; conditions: Lodderomyces parapsilosis, 48 h; procedure, shortened: as §3
Rhizopus [6] = experiment: Antifungal activity against Rhizopus isolates assessed as lowest compound concentration that produced slight growth or approximately 25% of that of growth control after 24 hrs by CLSI M38-A procedure based assay
Procedure, shortened: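 Rhizopus isolates tested by CLSI M38-A broth microdilution at final 0.015–16 µg/ml, 35°C, read by eye at 24 h.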

Aspergillus niger = experiment: Antifungal activity against Aspergillus niger isolates after 48 hrs by CLSI M38-A procedure based assay; conditions: Aspergillus niger, 48 h; procedure, shortened: as §2
Nakaseomyces glabratus = experiment: Antifungal activity against Candida glabrata isolates after 48 hrs by CLSI M27-A2 procedure based assay; conditions: Nakaseomyces glabratus, 48 h; procedure, shortened: as §3
Candida = experiment: Antifungal activity against Candida sp. isolates after 48 hrs by CLSI M27-A2 procedure based assay
Procedure, shortened: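 Candida isolates were stored at –70°C as yeast suspensions and subcultured on potato dextrose or Sabouraud agar before use. Broth microdilution used DMSO drug stocks, with final well concentrations of 0.015–16 or 0.125–128 µg/ml depending on the azole. Plates were incubated at 35°C and read macroscopically at 48 h. MIC-2 was the lowest concentration giving a prominent turbidity decrease (~50% growth inhibition).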

Fusarium [7] = experiment: Antifungal activity against Fusarium sp. isolates assessed as lowest compound concentration that produced complete inhibition of microbial growth after 24 hrs by CLSI M38-A procedure based assay; conditions: Fusarium, 24 h
Scedosporium apiospermum [8] = experiment: Antifungal activity against Scedosporium apiospermum isolates assessed as lowest compound concentration that produced slight growth or approximately 25% of that of growth control after 24 hrs by CLSI M38-A procedure based assay
Absidia [9] = experiment: Antifungal activity against Absidia isolates assessed as lowest compound concentration that produced complete inhibition of microbial growth after 24 hrs by CLSI M38-A procedure based assay; procedure, shortened: as §4
Candida albicans = experiment: Antifungal activity against Candida albicans isolates after 48 hrs by CLSI M27-A2 procedure based assay; conditions: Candida albicans, 48 h; procedure, shortened: as §3
Aspergillus terreus = experiment: Antifungal activity against Aspergillus terreus isolates after 48 hrs by CLSI M38-A procedure based assay; conditions: Aspergillus terreus, 48 h; procedure, shortened: as §2
Mucor [10] = experiment: Antifungal activity against Mucor isolates assessed as lowest compound concentration that produced slight growth or approximately 25% of that of growth control after 24 hrs by CLSI M38-A procedure based assay; procedure, shortened: as §1
Absidia [11] = experiment: Antifungal activity against Absidia isolates assessed as lowest compound concentration that produced slight growth or approximately 25% of that of growth control after 24 hrs by CLSI M38-A procedure based assay; procedure, shortened: as §1
Candida tropicalis = experiment: Antifungal activity against Candida tropicalis isolates after 48 hrs by CLSI M27-A2 procedure based assay; conditions: Candida tropicalis, 48 h; procedure, shortened: as §3
Cunninghamella [12] = experiment: Antifungal activity against Cunninghamella isolates assessed as lowest compound concentration that produced slight growth or approximately 25% of that of growth control after 24 hrs by CLSI M38-A procedure based assay; procedure, shortened: as §1
Lomentospora prolificans [13] = experiment: Antifungal activity against Scedosporium prolificans isolates assessed as lowest compound concentration that produced complete inhibition of microbial growth after 24 hrs by CLSI M38-A procedure based assay; conditions: Lomentospora prolificans, 24 h
Syncephalastrum [14] = experiment: Antifungal activity against Syncephalastrum isolates assessed as lowest compound concentration that produced complete inhibition of microbial growth after 24 hrs by CLSI M38-A procedure based assay; procedure, shortened: as §4
Mucor [15] = experiment: Antifungal activity against Mucor isolates assessed as lowest compound concentration that produced complete inhibition of microbial growth after 24 hrs by CLSI M38-A procedure based assay; conditions: Mucor, 24 h; procedure, shortened: as §4
Rhizopus [16] = experiment: Antifungal activity against Rhizopus isolates assessed as lowest compound concentration that produced complete inhibition of microbial growth after 24 hrs by CLSI M38-A procedure based assay; conditions: Rhizopus, 24 h; procedure, shortened: as §4

C[C@@H](c1ncncc1F)[C@](O)(Cn1cncn1)c1ccc(F)cc1F [VORICONAZOLE]
MIC50 (Fusarium [1]): 4 µg/mL (≈ 11.5 µM)
MIC90 (Fusarium [1]): 8 µg/mL (≈ 22.9 µM)
MIC50 (Scedosporium apiospermum [2]): 0.5 µg/mL (≈ 1.43 µM)
MIC90 (Scedosporium apiospermum [2]): 1 µg/mL (≈ 2.86 µM)
MIC (Syncephalastrum [3]): 2 µg/mL (≈ 5.73 µM)
MIC (Aspergillus sp.): 0.125 µg/mL (≈ 0.358 µM)
MIC50 (Aspergillus flavus): 1 µg/mL (≈ 2.86 µM)
MIC90 (Aspergillus flavus): 1 µg/mL (≈ 2.86 µM)
MIC50 (Aspergillus fumigatus): 0.5 µg/mL (≈ 1.43 µM)
MIC90 (Aspergillus fumigatus): 1 µg/mL (≈ 2.86 µM)
MIC (Pichia kudriavzevii): 0.125 µg/mL (≈ 0.358 µM)
MIC (Cunninghamella [4]): > 16 µg/mL
MIC (Lomentospora prolificans [5]): 4 µg/mL (≈ 11.5 µM)
MIC (Candida parapsilosis): < 0.015 µg/mL
MIC50 (Candida parapsilosis): < 0.015 µg/mL
MIC90 (Candida parapsilosis): 0.06 µg/mL (≈ 0.172 µM)
MIC50 (Rhizopus [6]): 8 µg/mL (≈ 22.9 µM)
MIC90 (Rhizopus [6]): > 16 µg/mL
MIC50 (Aspergillus niger): 1 µg/mL (≈ 2.86 µM)
MIC90 (Aspergillus niger): 1 µg/mL (≈ 2.86 µM)
MIC50 (Nakaseomyces glabratus): 0.125 µg/mL (≈ 0.358 µM)
MIC90 (Nakaseomyces glabratus): 1 µg/mL (≈ 2.86 µM)
MIC (Candida): 0.006 µg/mL (≈ 0.0172 µM)
MIC50 (Fusarium [7]): 4 µg/mL (≈ 11.5 µM)
MIC90 (Fusarium [7]): 16 µg/mL (≈ 45.8 µM)
MIC50 (Scedosporium apiospermum [8]): 0.25 µg/mL (≈ 0.716 µM)
MIC90 (Scedosporium apiospermum [8]): 0.5 µg/mL (≈ 1.43 µM)
MIC (Absidia [9]): 4 µg/mL (≈ 11.5 µM)
MIC50 (Candida albicans): 0.03 µg/mL (≈ 0.0859 µM)
MIC90 (Candida albicans): 0.06 µg/mL (≈ 0.172 µM)
MIC50 (Aspergillus terreus): 1 µg/mL (≈ 2.86 µM)
MIC90 (Aspergillus terreus): 1 µg/mL (≈ 2.86 µM)
MIC50 (Mucor [10]): 16 µg/mL (≈ 45.8 µM)
MIC90 (Mucor [10]): > 16 µg/mL
MIC (Absidia [11]): 4 µg/mL (≈ 11.5 µM)
MIC50 (Candida tropicalis): 0.03 µg/mL (≈ 0.0859 µM)
MIC90 (Candida tropicalis): 0.06 µg/mL (≈ 0.172 µM)
MIC (Cunninghamella [12]): 8 µg/mL (≈ 22.9 µM)
MIC (Lomentospora prolificans [13]): 16 µg/mL (≈ 45.8 µM)
MIC (Syncephalastrum [14]): 4 µg/mL (≈ 11.5 µM)
MIC50 (Mucor [15]): > 16 µg/mL
MIC90 (Mucor [15]): > 16 µg/mL
MIC (Rhizopus [16]): 8 µg/mL (≈ 22.9 µM)
MIC50 (Rhizopus [16]): 8 µg/mL (≈ 22.9 µM)
MIC90 (Rhizopus [16]): 16 µg/mL (≈ 45.8 µM)

OC(Cn1cncn1)(Cn1cncn1)c1ccc(F)cc1F [FLUCONAZOLE]
MIC (Pichia kudriavzevii): 16 µg/mL (≈ 52.2 µM)
MIC50 (Candida parapsilosis): 0.5 µg/mL (≈ 1.63 µM)
MIC90 (Candida parapsilosis): 1 µg/mL (≈ 3.27 µM)
MIC50 (Nakaseomyces glabratus): 16 µg/mL (≈ 52.2 µM)
MIC90 (Nakaseomyces glabratus): 32 µg/mL (≈ 104 µM)
MIC (Candida): 0.25 µg/mL (≈ 0.816 µM)
MIC50 (Candida albicans): 0.25 µg/mL (≈ 0.816 µM)
MIC90 (Candida albicans): 16 µg/mL (≈ 52.2 µM)
MIC (Candida tropicalis): 0.25 µg/mL (≈ 0.816 µM)
MIC50 (Candida tropicalis): 0.25 µg/mL (≈ 0.816 µM)
MIC90 (Candida tropicalis): 2 µg/mL (≈ 6.53 µM)
